Consider 52 compounds from ChEMBL document CHEMBL1125715, “Novel 5-HT3 antagonists. Indole oxadiazoles” (J Med Chem, 1991).

Data set [1] concerns the target T1, Serotonin 3 (5-HT3) receptor (Rattus norvegicus, UniProt P35563+Q9JJ16).
T1 sequence (P35563 whole entry): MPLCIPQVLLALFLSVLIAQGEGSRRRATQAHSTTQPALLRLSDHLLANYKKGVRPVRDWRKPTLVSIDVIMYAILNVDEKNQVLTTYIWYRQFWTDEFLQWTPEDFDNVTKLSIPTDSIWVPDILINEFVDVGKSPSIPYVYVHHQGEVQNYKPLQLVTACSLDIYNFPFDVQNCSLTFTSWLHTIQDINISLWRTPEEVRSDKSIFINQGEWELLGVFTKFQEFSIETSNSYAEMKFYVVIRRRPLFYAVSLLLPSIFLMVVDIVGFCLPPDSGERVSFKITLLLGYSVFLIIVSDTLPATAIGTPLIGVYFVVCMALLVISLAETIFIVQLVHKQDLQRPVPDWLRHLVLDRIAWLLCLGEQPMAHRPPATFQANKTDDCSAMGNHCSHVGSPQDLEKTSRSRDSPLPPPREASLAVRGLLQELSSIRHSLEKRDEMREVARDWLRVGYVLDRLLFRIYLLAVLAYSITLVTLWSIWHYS
T1 sequence (Q9JJ16 whole entry): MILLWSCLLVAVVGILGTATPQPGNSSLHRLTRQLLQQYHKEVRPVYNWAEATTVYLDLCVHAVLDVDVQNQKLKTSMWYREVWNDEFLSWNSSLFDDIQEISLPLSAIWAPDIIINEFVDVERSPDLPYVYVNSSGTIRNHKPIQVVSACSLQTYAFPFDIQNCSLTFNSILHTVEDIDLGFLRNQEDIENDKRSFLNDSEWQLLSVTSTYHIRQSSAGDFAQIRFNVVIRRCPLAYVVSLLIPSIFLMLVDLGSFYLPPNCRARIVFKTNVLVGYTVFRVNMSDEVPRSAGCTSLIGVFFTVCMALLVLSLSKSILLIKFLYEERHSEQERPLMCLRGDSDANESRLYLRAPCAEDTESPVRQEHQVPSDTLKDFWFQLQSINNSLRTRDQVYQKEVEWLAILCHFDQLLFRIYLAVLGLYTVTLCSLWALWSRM
Nature of the data set: Displacement of [3H]-Q-ICS 205-930 binding to 5-hydroxytryptamine 3 receptor recognition sites in rat brain membranes. In kind it is cell membranes. An outline of the steps:
(§1)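 Rat cortical membranes from male Sprague-Dawley rats (250-300 g): sucrose homogenization, differential centrifugation, washed in 2.5 mM Hepes, made fresh on the day. About 400 µg protein incubated on ice (4 °C, 15 min) with 0.5-0.7 nM [3H]Q-ICS 205-930 in 10 mM Hepes pH 7.1 containing pargyline and ascorbate. Nonspecific binding defined with 10 µM MDL 72222.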

A short description of data set [2]: pKa value of the compound. In kind it is physicochemical.
A short description of data set [3]: pKa value of the compound. In kind it is physicochemical.
The target in data set [4] is T1, Serotonin 3 (5-HT3) receptor. Nature of the data set: Compound was evaluated for the displacement of [3H]-Q-ICS 205-930 binding to 5-hydroxytryptamine 3 receptor in rat brain membranes. In kind it is cell membranes. An outline of the steps:
as §1

For `Cn1cc(-c2noc(C3CC4CCC3NC4)n2)c2ccccc21` (stereo in doubt; 12t), the IC50 (in general, the concentration that inhibits the measured activity by half) in data set [1] was 13.2 nM. That is a double-digit nanomolar value. Take `CNCCc1nc(-c2cn(C)c3ccccc23)no1`: the IC50 in data set [1] is 85.1 nM. Besides, the pKa (commonly the pH at which an ionisable group is half protonated) in data set [2] was found to be 8.8. `Cn1cc(-c2noc(C[N+](C)(C)C)n2)c2ccccc21` had an IC50 in data set [1] of 0.708 nM. In data set [1], `CN(C)CCc1nc(-c2cn(C)c3ccccc23)no1` showed an IC50 of 13.8 nM. This compound also returned a pKa in data set [2] of 7.7. The compound `Cn1cc(-c2nsc(C3CC4CCN3C4)n2)c2ccccc21` (stereo in doubt; 26) had an IC50 in data set [1] of 14.1 nM. The compound `Cn1cc(-c2noc(CCN)n2)c2ccccc21` had an IC50 in data set [1] of 67.6 nM. This IC50 is about 4.8-fold higher than that of the compound before. `CNCc1nc(-c2cn(C)c3ccccc23)no1` showed an IC50 in data set [1] of 1000 nM. For the same compound, the pKa in data set [2] amounted to 6.5.

For `Cn1cc(-c2noc(C3CN4CCC3CC4)n2)c2cc(F)ccc21` (centres undefined), the IC50 in data set [1] is 45.7 nM.

The compound `Cn1cc(-c2nc(C3CN4CCC3CC4)no2)c2ccccc21` (centres undefined) gave an IC50 in data set [1] of 29.5 nM. On the same count and under the same terms, then `c1ccc2c(-c3noc(C4CN5CCC4CC5)n3)[nH]nc2c1` (centres undefined), with 17.8 nM; and `c1ccc(-c2noc(C3CN4CCC3CC4)n2)cc1` (centres undefined), with 200 nM; and `Cn1c(-c2noc(C3CN4CCC3CC4)n2)cc2ccccc21` (centres undefined), with 676 nM. The compound `Oc1ccc(-c2noc(C3CN4CCC3CC4)n2)cc1` (centres undefined) showed an IC50 in data set [1] of 148 nM. Same read-out and setting: as for `c1ccc2ncc(-c3noc(C4CN5CCC4CC5)n3)cc2c1` (centres undefined), the figure is 1510 nM; as for `CN1CC2CCC1C(c1nc(-c3cn(C)c4ccccc34)no1)C2` (stereo in doubt; 12z), 85.1 nM. In turn, `Cn1cc(-c2noc(C3CC4CCC3NC4)n2)c2ccccc21` (stereo in doubt; 12s) showed an IC50 in data set [1] of 89.1 nM. Still for that read-out and setting: then `CN1CC2CCC1C(c1nc(-c3cn(C)c4ccccc34)no1)C2` (stereo in doubt; 12y), with 224 nM; and `Cn1cc(-c2noc(C3CN4CCC3C4)n2)c2ccccc21` (stereo in doubt; 12v), with 1.05 nM.

The compound `Cn1cc(-c2noc(C3CC4CCN3CC4)n2)c2ccccc21` (centres undefined) gave a half-inhibitory concentration (IC50) in data set [1] of 129 nM. Same read-out and setting: as for `c1ccc2[nH]c(-c3noc(C4CN5CCC4CC5)n3)cc2c1` (centres undefined), the figure is 692 nM. In data set [1], `Cn1cc(-c2noc(C3=CCCNC3)n2)c2ccccc21` had an IC50 of 468 nM. Besides, the pKa in data set [2] is 7.9. In turn, `CN1CCC=C(c2nc(-c3cn(C)c4ccccc34)no2)C1` showed an IC50 in data set [1] of 209 nM. In addition, the pKa in data set [3] was 7.2. Regarding `COc1ccc(-c2noc(C3CN4CCC3CC4)n2)cc1` (centres undefined), the IC50 in data set [1] is 1580 nM. As for `c1ccc2c(-c3noc(C4CN5CCC4CC5)n3)cccc2c1` (centres undefined), the IC50 in data set [1] was 63.1 nM.

The compound `c1ccc2c(-c3noc(C4CN5CCC4CC5)n3)c[nH]c2c1` (centres undefined) showed an IC50 in data set [1] of 2.69 nM. Take `Cn1cc(-c2noc(CC3CN4CCC3CC4)n2)c2ccccc21` (centres undefined): the IC50 in data set [1] was 55 nM. Still for that read-out and setting: as for `Cc1cccc2c(-c3noc(C4CN5CCC4CC5)n3)cn(C)c12` (centres undefined), the figure is 95.5 nM. `CN1[C@@H]2CC[C@H]1C[C@@H](OC(=O)c1cc(Cl)cc(Cl)c1)C2` [BEMESETRON] showed an IC50 in data set [4] of 21.9 nM. In data set [1], `CN(C)CCCc1nc(-c2cn(C)c3ccccc23)no1` had a 50% inhibitory concentration (IC50) of 191 nM. Still for that read-out and setting: then `Cn1cc(-c2noc(C3CCC[N+](C)(C)C3)n2)c2ccccc21` (centres undefined), with 34.7 nM; and `CN1CC=C(c2nnc(-c3cn(C)c4ccccc34)o2)CC1`, with 501 nM. Same read-out and setting: as for `Cn1cc(-c2noc(C3CC[N+](C)(C)CC3)n2)c2ccccc21`, the figure is 35.5 nM.

In data set [1], `Cn1cc(-c2noc(C34CCN(CC3)CC4)n2)c2ccccc21` gave an IC50 of 4.27 nM.

Take `COc1ccccc1-c1noc(C2CN3CCC2CC3)n1` (centres undefined): the IC50 in data set [1] was 155 nM. Turning to `Cc1[nH]c2ccc(O)cc2c1CCN`, the IC50 in data set [4] was 646 nM.

`CN1CCCC(c2nc(-c3cn(C)c4ccccc34)no2)C1` (centres undefined): the IC50 in data set [1] was 12.9 nM. This counts as double-digit nanomolar.

`CN1CCC=C(c2csc(-c3cn(C)c4ccccc34)n2)C1` gave an IC50 in data set [1] of 5890 nM. Compared with the last compound, the IC50 is about 460-fold higher. Same read-out and setting: as for `C=CCn1cc(-c2noc(C3CN4CCC3CC4)n2)c2ccccc21` (centres undefined), the figure is 21.9 nM; as for `c1ccc2cc(-c3noc(C4CN5CCC4CC5)n3)ccc2c1` (centres undefined), 1480 nM. In turn, `Cn1cc(-c2noc(CN)n2)c2ccccc21` had an IC50 in data set [1] of 282 nM. Further, the pKa in data set [2] worked out at 6.4.

In data set [1], `c1cncc(-c2noc(C3CN4CCC3CC4)n2)c1` (centres undefined) showed a 50% inhibitory concentration (IC50) of 2950 nM. This lies in the single-digit micromolar range.

`COc1cccc(-c2noc(C3CN4CCC3CC4)n2)c1` (centres undefined) gave an IC50 in data set [1] of 12.6 nM. Same read-out and setting: then `Cn1cc(-c2noc(CCN3CCCCC3)n2)c2ccccc21`, with 372 nM; and `CN1CCC(c2nc(-c3cn(C)c4ccccc34)no2)CC1`, with 13.2 nM; and `Oc1cccc(-c2noc(C3CN4CCC3CC4)n2)c1` (centres undefined), with 81.3 nM. In turn, `Cn1cc(-c2nsc(C3CC4CCN3C4)n2)c2ccccc21` (stereo in doubt; 27) had an IC50 in data set [1] of 20.4 nM. Against the preceding compound, the IC50 is about 4-fold lower. In the case of `Cn1cc(-c2noc(C3CN4CCC3C4)n2)c2ccccc21` (stereo in doubt; 12u), the IC50 in data set [1] was 7.59 nM.

Compound `Cc1ccc2c(c1)c(-c1noc(C3CN4CCC3CC4)n1)cn2C` (centres undefined) gave an IC50 in data set [1] of 331 nM. Same read-out and setting: then `Oc1ccccc1-c1noc(C2CN3CCC2CC3)n1` (centres undefined), with 41.7 nM; and `Cn1cc(-c2noc(C3CN4CCC3CC4)n2)c2ccccc21` (centres undefined), with 1.38 nM. As for `CN(C)Cc1nc(-c2cn(C)c3ccccc23)no1`, the 50% inhibitory concentration (IC50) in data set [1] is 166 nM. In addition, in data set [2], the pKa amounted to 5.6. Turning to `CN1C2CCC1CC(c1nc(-c3cn(C)c4ccccc34)no1)C2` (centres undefined), in data set [1], the half-inhibitory concentration (IC50) is 191 nM.
